KCNQ1 inh – blocks the human KCNQ1 potassium channel; CHO-K1 KCNQ1, FluxOR thallium flux fluorescence; hits give high values; B-score at 10 µM; 310,000 tested, 1.3% active; AID 2642;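 active = compounds whose thallium flux B-score, printed positive for inhibition, exceeds three library SD while starting fluorescence stays within three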;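 note: channel opened by potassium depolarization with thallium stimulus after 20 min compound exposure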
hERG rescue – compounds protecting human hERG from proarrhythmic drug block; Q12809; CHO-hERG, FluxOR thallium flux, dofetilide IC70 present; activation (rescue from dofetilide block), less the hit threshold, % at 10 µM; 310,000 tested, 0.51% active; AID 1511;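 active = activation above the mean of controls blocked by dofetilide plus 5 SD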;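 note: thallium influx through hERG after potassium depolarization seen as dye fluorescence rise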
Target sequence (Q12809 whole entry, looked up): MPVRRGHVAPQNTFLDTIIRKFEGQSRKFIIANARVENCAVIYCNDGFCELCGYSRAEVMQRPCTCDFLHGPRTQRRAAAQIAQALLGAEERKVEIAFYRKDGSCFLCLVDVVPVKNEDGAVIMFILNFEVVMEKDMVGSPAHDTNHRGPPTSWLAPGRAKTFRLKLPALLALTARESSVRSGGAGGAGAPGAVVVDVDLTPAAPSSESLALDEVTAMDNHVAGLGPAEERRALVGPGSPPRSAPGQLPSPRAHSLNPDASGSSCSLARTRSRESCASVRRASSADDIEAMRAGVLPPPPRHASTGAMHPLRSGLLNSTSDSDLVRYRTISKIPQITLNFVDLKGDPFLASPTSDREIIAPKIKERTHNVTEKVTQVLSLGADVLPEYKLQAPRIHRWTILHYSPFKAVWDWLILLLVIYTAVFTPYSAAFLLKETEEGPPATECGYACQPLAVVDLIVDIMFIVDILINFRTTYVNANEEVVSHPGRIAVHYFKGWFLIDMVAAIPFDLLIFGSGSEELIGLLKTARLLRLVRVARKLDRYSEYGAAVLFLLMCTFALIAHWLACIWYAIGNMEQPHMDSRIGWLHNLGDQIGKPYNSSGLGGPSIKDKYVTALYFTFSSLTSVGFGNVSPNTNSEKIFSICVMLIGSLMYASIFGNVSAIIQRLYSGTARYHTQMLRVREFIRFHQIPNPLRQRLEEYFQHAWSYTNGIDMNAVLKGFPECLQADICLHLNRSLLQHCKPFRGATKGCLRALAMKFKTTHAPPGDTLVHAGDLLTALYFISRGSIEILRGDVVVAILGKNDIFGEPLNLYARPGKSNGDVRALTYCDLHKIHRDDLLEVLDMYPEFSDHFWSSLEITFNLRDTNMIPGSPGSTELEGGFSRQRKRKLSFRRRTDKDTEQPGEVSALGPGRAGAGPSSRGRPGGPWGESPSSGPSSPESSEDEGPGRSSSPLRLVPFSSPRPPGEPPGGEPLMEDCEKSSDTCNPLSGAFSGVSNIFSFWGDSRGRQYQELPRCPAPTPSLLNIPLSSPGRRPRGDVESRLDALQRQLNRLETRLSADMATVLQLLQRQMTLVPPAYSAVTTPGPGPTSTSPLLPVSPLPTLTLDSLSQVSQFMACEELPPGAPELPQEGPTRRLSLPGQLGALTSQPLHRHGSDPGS
KCNQ1 pot – human KCNQ1 channel potentiation or activation; CHO-K1 KCNQ1, thallium flux FluxOR fluorescence; hits give high values; 310,000 tested, 0.35% active; P51787; AID 2648; B-score at 10 µM;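 active = fluorescence ratio B-score, a plate-corrected score, at least three library SD, with initial intensity B-score within 5 SD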
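Medium – assay buffer, equal DMSO in all wells · Material – CHO-K1 cell line with stable KCNQ1 potassium channel expression · Signal – kinetic FluxOR thallium fluorescence, 10-s 1-Hz baseline, 110-s post-stimulus read · Compound – single concentration per compound, DMSO matched to controls · Schedule – 37 °C overnight plating, 90-min dark dye load, 20-min compound pretreatment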
KCNK9 inh – blocks the human KCNK9 two-pore domain potassium channel; AID 488922; Q9NPC2; HEK293 KCNK9, FluxOR thallium flux fluorescence; hits give low values; 310,000 tested, 1.2% active; B-score at 10 µM;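 active = ratio B-score over 3 SD below the library mean, with starting fluorescence within 5 SD of its mean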;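 note: negative B-score means less thallium flux so channel inhibition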
KCNK3 block – human KCNK3 channel inhibition, primary screen; CHO-KCNK3 thallium flux, FluxOR fluorescence; hits give low values; B-score at 10 µM; 340,000 tested, 0.84% active; AID 602410;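 active = B-score under library mean minus 4 SD, starting fluorescence ratio at most library mean plus 5 SD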;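 note: more negative B-score means stronger inhibition of thallium flux through KCNK3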
KCNK9 block conf – confirmation of human KCNK9 potassium channel inhibitors. shares compounds with KCNK9 inh. HEK293 KCNK9 cells, FluxOR thallium flux fluorescence. inhibition, % at 10 µM. 4,900 tested, 43% active. AID 492992;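 active = thallium signal inhibited by more than 5 SD of the compound-free buffer control wells, on both duplicate plates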;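 note: 0% = assay buffer control wells without compound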
Kir2-1 spec – selectivity of KCNK9 modulators against mouse Kir2.1. shares compounds with KCNK9 inh. Kir2.1 cells, FluxOR thallium flux fluorescence. inhibition, % at 10 µM. 4,900 tested, 4% active. AID 492993;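 active = thallium signal drop more than 5 SD beyond the mean of the no-compound control wells, seen in both duplicate plates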;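 note: signal is fluorescence rise after thallium addition divided by baseline fluorescence; plate controls were assay buffer only for no effect and full block by chlorpromazine control for full effect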
KCNK9 uninduced – second counter-screen for KCNK9 modulators: effect in non-induced cells | 4,900 tested, 40% active | shares compounds with KCNK9 inh | inhibition, % at 10 µM | AID 492997 | non-induced KCNK9-HEK293, FluxOR thallium flux;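 active = thallium signal drop beyond 5 SD of the untreated control mean, on both duplicate plates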;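 note: plate controls were buffer only IC0 wells for no effect and SID17386958 at its maximal inhibitory level for full effect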
Starred values were filed as active, the others as inactive; i = inactive; · = no result given. Hits are enriched below; roughly 3.1% of the tested compounds scored in any of these assays.

SMILES	KCNQ1 inh	hERG rescue	KCNQ1 pot	KCNK9 inh	KCNK3 block	KCNK9 block conf	Kir2-1 spec	KCNK9 uninduced
Oc1ccc(Br)cc1-c1nc2cnccn2c1NC1CCCCC1	i	-14.3	i	-9.42*	i	i	i	30.5%*
O=C(C1=C[C@H](c2ccc(C(F)(F)F)cc2)C[C@H](OCCCCO)O1)N1CCN(Cc2ccccc2)CC1	i	-10.5	i	i	i	i	i	i
CCOC(=O)C1=C(C)N=c2s/c(=C\c3ccc(OCC(=O)O)cc3)c(=O)n2C1c1ccc(OC(C)C)cc1 (stereo not drawn)	i	-24.1	i	i	i	i	i	i
Cc1ccc(S(=O)(=O)N(C)C)cc1NC(=O)c1cc(-c2ccco2)nc2ccccc12	i	-5.5	i	i	i	·	·	·
CCCN(CC(=O)Nc1ccccc1C)C(=O)C1CCN(S(=O)(=O)c2ccccc2C(F)(F)F)CC1	i	-8.1	i	i	i	·	·	·
COc1cc(OC)nc(Oc2ccccc2C(=O)Oc2cccc(C)c2)n1	i	-0.2	i	-9.5*	i	34.5%*	i	36.0%*
Cc1ccc(Nc2nc3ccccc3nc2-n2nc(C)cc2C)cc1	i	-10.4	i	-9.76*	i	57.0%*	i	31.5%*
Cc1ccc(C)c2[nH]c(=O)c(CN(Cc3ccco3)C(=O)Nc3ccccc3)cc12	i	-15.5	i	-13.3*	i	62.5%*	i	i
Cc1ccccc1-n1ncc2c(SCC(=O)NC3CCCC3)ncnc21	i	-3.5	i	i	i	·	·	·
COc1cccc(C2CCCN2Cc2nc(CCC(C)C)no2)c1 (stereo not drawn)	i	-15.0	i	i	i	i	i	i
Cc1sc2c(=O)n3c(nc2c1C(=O)NCCCN1CCOCC1)CCCCC3	i	-5.6	i	i	i	·	·	·
CC1(C)C(=O)CC[C@]2(C)C3C(=O)C=C4[C@H]5C[C@@](C)(C(=O)O)CC[C@]5(C)CC[C@]4(C)[C@]3(C)CC[C@@H]12 (stereo partly drawn)	i	-10.4	i	i	i	·	·	·
Cc1cccc(C)c1OCC(O)CN1CCN(c2ccccc2)CC1 (stereo not drawn)	i	-15.6	i	i	i	i	i	i
CCCc1nc(SCC(=O)N2CCCc3ccccc32)c2c(=O)n(C)c(=O)n(C)c2n1	i	-25.6	i	i	i	i	i	i
COc1ccc(/C=C/C(=O)Oc2ccc(C)c(C)c2)cc1OC	i	-6.2	i	i	i	i	i	i
Nc1nc(Nc2cccc(C(F)(F)F)c2)nc(C(F)(F)F)n1	i	-5.5	i	-9.26*	i	40.0%*	i	i
Clc1ccc2c(SCC3CO3)c3ccccc3nc2c1 (stereo not drawn)	·	·	·	·	i	·	·	·
COc1ccccc1OCCCOc1ccc([N+](=O)[O-])cc1Cl	i	-5.6	i	i	i	i	i	36.5%*
COC(=O)c1cn(CCOc2ccccc2F)c2ccccc12	i	-15.2	i	-11.1*	i	45.0%*	i	43.5%*
COc1cc(C(=O)NNC(=O)COc2ccc(Cl)cc2)ccc1OCC(=O)N1CCOCC1	·	·	·	·	i	·	·	·
O=C(CSCc1ccc(Br)cc1)NCCc1ccccc1	i	-9.0	i	i	i	i	i	i
O=C(CSCc1ccccc1)N1CCN(c2cccc(C(F)(F)F)c2)CC1	i	-7.7	i	i	i	i	i	i
CCCCOC(=O)Nc1nnc(SCCOc2ccc(C)cc2)s1	i	-12.7	i	i	i	i	i	i
Cc1cc2ccccc2n1CCNC(=O)c1ccccc1	i	-12.2	i	-9.62*	i	36.5%*	i	25.0%*
CSCc1ccc(C(=O)N2CCCC(Nc3ccc4c(c3)OCCO4)C2)o1 (stereo not drawn)	i	-8.1	i	i	i	i	i	i
SMILES	KCNQ1 inh	hERG rescue	KCNQ1 pot	KCNK9 inh	KCNK3 block	KCNK9 block conf	Kir2-1 spec	KCNK9 uninduced
CCn1c(=NC(=O)CN2C(=O)CCC2=O)sc2c(OC)ccc(OC)c21	i	-4.6	i	i	i	·	·	·
COc1ccccc1NS(=O)(=O)c1ccc(NC(=O)c2[nH]nc(OC)c2[N+](=O)[O-])cc1	i	-6.4	i	i	i	·	·	·
CCOC(=O)[C@H]1[C@H]2COc3ccccc3[C@@H]2N2C(=O)c3ccccc3NC(=O)[C@@]12C	·	·	·	·	i	·	·	·
CSCc1ccc(C(=O)N2CCCC(Nc3ccc(F)cc3)C2)o1 (stereo not drawn)	i	-15.0	i	i	i	i	33.0%*	i
CCOC(=O)c1ccc(NC(=O)C2C3CCCCC32)cc1 (stereo not drawn)	i	-3.0	i	-9.42*	i	i	i	i
COc1cc(/C=C(\C#N)C(=O)NCCc2ccccc2)cc(OC)c1O	i	-9.3	i	i	i	·	·	·
CCCCn1c(=NC(=O)c2ccco2)c(C(=O)OCC)cc2c(=O)n3cccc(C)c3nc21	i	-12.7	i	i	i	·	·	·
Nc1ncnc(Nc2cccc(C(F)(F)F)c2)n1	i	-11.4	i	i	i	·	·	·
CCOc1ccc(-c2nc(CSCC(=O)NC3CCCc4ccccc43)c(C)o2)cc1 (stereo not drawn)	6*	-9.1	i	-8.3*	i	43.5%*	i	42.0%*
O=C(Cc1cccc(NC(=O)C2CCCN(C(=O)C3CCC3)C2)c1)Nc1ccc(C(=O)N2CCCCC2)cc1 (stereo not drawn)	·	·	·	·	i	·	·	·
Cc1cc(NC(=O)Cn2cnc3c2c(=O)n(C)c(=O)n3C)n(-c2ccccc2)n1	i	-6.0	i	i	i	·	·	·
CC(C)(C)c1nc(SCC(=O)N2CC(=O)Nc3ccccc32)c2ccccc2n1	i	0.9	i	i	i	·	·	·
O=C(NCc1ccco1)c1cc(NS(=O)(=O)c2cccc([N+](=O)[O-])c2)ccc1O	i	-11.3	i	i	i	i	i	i
CCN1C(=O)/C(=C\c2cn(-c3ccccc3)nc2-c2cccnc2)SC1=S	i	-9.8	i	i	i	·	·	·
O=C(COc1ccc(F)cc1)NNC(=O)Cn1ccc(C(F)(F)F)n1	·	·	·	·	i	·	·	·
COc1cc(OC)c(N(C)S(=O)(=O)c2cccc(C(=O)OCC(=O)N(C)Cc3ccccc3)c2)cc1Cl	·	·	·	·	i	·	·	·
